OX1R antag-1: blocks the human orexin 1 receptor. CHO/OX1R cells, Fluo-8 calcium fluorescence, orexin A. AID 434989. 0.43% of 330,000 active. inhibition, % at 5 µM;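 active means inhibition above its plate's threshold, mean inhibition of all tested compounds on the plate plus 3 SD, cut at about 37% in these data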;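 further: 0% = orexin A challenge wells and 100% = SB-334867-A antagonist wells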
CHO parental Ca: counter-screen: ATP calcium response change in parental CHO cells; parental CHO-K1, ATP-induced calcium, Fluo-8 fluorescence; 0.63% of 330,000 active; inhibition, % at 5.6 µM;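 active means inhibition above that plate's mean sample inhibition plus 3 SD, cut at about 26% in these data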;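 further: 0% = ATP-challenged DMSO wells and 100% = DMSO wells without ATP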
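material = parental CHO cells | also added = ATP as calcium-mobilizing challenge | dosing = single point at 5.6 µM | detection = intracellular calcium via Fluo-8 no-wash fluorescent dye | read-out = % inhibition | benchmarks = low control ATP plus DMSO, high control DMSO only | repeats = one well per compound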
GalR3 antag: human GalR3 antagonism; O60755; HEK293 GalR3-CNG cAMP membrane potential fluorescence; galR3 body fused to GalR1 C-terminus; inhibition, % at 3 µM; 0.44% of 360,000 active;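 active means inhibition above the screen-wide average plus 3 SD, cut at about 13% in these data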;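 further: forskolin and galanin both at EC90 stimulate the cells; cAMP rise reported by CNG channel membrane potential dye signal; 0% = forskolin plus galanin with DMSO and 100% = forskolin alone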
TAAR1 antag: antagonists of human TAAR1; AID 624466; inhibition, % at 3 µM; 1.5% of 360,000 active; CHO RD-HGA16 TAAR1, Fluo-8 calcium fluorescence, antagonist;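 active means inhibition above a per-plate cutoff, the mean inhibition of test compounds on that plate plus 3 SD, cut at about 49% in these data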;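 further: 0% = DMSO plus EC80 beta-PEA response and 100% = DMSO alone without agonist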
Target sequence (Q96RJ0 whole entry, looked up): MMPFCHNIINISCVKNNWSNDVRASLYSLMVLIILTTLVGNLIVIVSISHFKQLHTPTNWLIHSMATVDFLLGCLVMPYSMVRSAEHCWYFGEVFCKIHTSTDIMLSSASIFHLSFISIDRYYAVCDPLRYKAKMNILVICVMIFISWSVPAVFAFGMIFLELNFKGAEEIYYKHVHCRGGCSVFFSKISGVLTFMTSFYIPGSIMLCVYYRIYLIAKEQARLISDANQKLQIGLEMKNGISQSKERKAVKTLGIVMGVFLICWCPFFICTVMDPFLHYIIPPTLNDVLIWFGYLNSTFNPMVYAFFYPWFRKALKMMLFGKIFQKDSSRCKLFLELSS
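Material: RD-HGA16 CHO cells with stable hTAAR1 and Gα16; Dosing: single nominal final test compound concentration of 3 µM; Schedule: seeding 17-24 h prior, 75-min 37 °C, 30-min RT dye loading; Detection: kinetic Fluo-8 calcium fluorescence measurement; Measure: % inhibition from peak post-agonist over basal fluorescence ratio; Benchmarks: vehicle and agonist controls.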
TAAR1 agonist: agonists of human TAAR1. Q96RJ0. CHO RD-HGA16 TAAR1, Fluo-8 calcium fluorescence; vehicle wells 0%, saturating PEA agonist 100%. activation, % at 3 µM. 0.99% of 360,000 active. AID 624467;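 active means activation above the mean activation of all test compounds in the run plus 3 SD, cut at about 38% in these data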
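Assay system: CHO-derived RD-HGA16 cells with stable Gα16 and human TAAR1; timing: 17-24 h seeding, 75 min 37 °C dye, 30 min RT; read-out: % activation from peak over basal fluorescence ratio, DMSO-to-PEA scaled; measured by: kinetic Fluo-8 calcium fluorescence; benchmarks: low control DMSO, high control PEA (EC100); doses: 3 µM single concentration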
OX1R antag-2: antagonists of human orexin 1 receptor (OX1R). O43613. OX1R-expressing cells, FRET antagonist read-out. inhibition, % at 6.6 µM. 1.8% of 330,000 active. AID 485270; in the data active means inhibition mostly above about 38%, no sharp cut-off; inactive means mostly below about 40%;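 further: 0% = agonist challenge alone and 100% = reference antagonist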
Starred values were filed as active, the others as inactive; . = not tested or not shown. In the library only some 4.2% were active in any assay of this set; here they are far more common.

SMILES | OX1R antag-1 | CHO parental Ca | GalR3 antag | TAAR1 antag | TAAR1 agonist | OX1R antag-2
Cc1ccc(NC(=O)CN2C(=O)NC(C)(c3ccc4c(c3)OCO4)C2=O)cc1 (configuration not stated) | -10.9 | -11.0 | -1.5 | -13.3 | 12.0 | 6.1
CCCCNc1c(-c2cccc(SC3CCCCC3)c2)nc2ccc(Cl)cn12 | -35.6 | -40.0 | 1.9 | 26.1 | 3.1 | 29.3
COc1ccccc1NC(=S)NCCc1c[nH]c2ccccc12 | 15.4 | 12.7 | 3.2 | 12.2 | 8.3 | 53.8
COc1ccc(-c2n[nH]c(C)c2-c2ccc(Cl)cc2)c(O)c1 | 39.2 | 98.3* | -6.6 | 10.4 | 0.7 | 21.0
COc1ccc(NC(=O)CSc2ccc(-c3ccccn3)nn2)cc1OC | 3.6 | -5.2 | 11.4 | -13.8 | 5.4 | 16.8
O=C(/C=C/c1ccccc1)N/C(=C/c1ccccc1)C(=O)N1CCOCC1 | -16.1 | -4.4 | 2.3 | 4.4 | -0.7 | 12.8
N#C/C(=C/c1ccc(-c2cc([N+](=O)[O-])ccc2Cl)o1)C(N)=O | 14.2 | 8.8 | -7.2 | 1.9 | 3.3 | 53.6*
CCOC(=O)c1sc(NC(=O)c2ccc(S(=O)(=O)N(C)C)cc2)cc1C | 5.7 | -15.0 | -3.3 | 13.3 | 15.3 | 57.7*
Nc1c(Cl)ncnc1N/N=C/c1cccc(O)c1 | -15.3 | -10.4 | 7.6 | -0.4 | 12.1 | 72.0*
Cc1ccc(CNC(=O)COC(=O)CN2C(=O)C3CC=CCC3C2=O)cc1 (configuration not stated) | 3.2 | -9.1 | -7.3 | 1.0 | -3.7 | 3.9
COc1ccc(NS(=O)(=O)c2ccc(Cl)c(C(=O)O)c2)cc1S(=O)(=O)N1CCCCC1 | 1.4 | 42.8* | 3.0 | -6.9 | 8.6 | 12.0
CN1CCN(CCc2nc3cc(NC(=O)COc4ccccc4)ccc3n2C)CC1 | -11.9 | -6.4 | -3.1 | -0.7 | 0.2 | 16.2
COCc1c(C(=O)OCc2nc3ccsc3c(=O)[nH]2)oc2ccccc12 | 10.5 | -19.6 | -4.5 | 1.4 | 0.9 | 28.3*
O=S(=O)(c1cccc(Br)c1)N1CCN(c2ncnc3scc(-c4ccccc4)c23)CC1 | . | . | 1.2 | -2.3 | 0.5 | .
O=C(Nc1ccc(Cl)cc1)NC1CCCCC1Cc1ccco1 (configuration not stated) | -2.2 | 14.1 | -4.8 | 25.7 | 11.8 | 46.5*
Cc1cc(C(=O)CSc2nc3ccc(Cl)cc3[nH]2)c(C)n1Cc1ccco1 | -18.9 | -4.5 | -4.6 | 8.9 | 1.5 | 45.4*
O=C(Cc1ccccc1Cl)Nc1cccc(S(=O)(=O)N2CCOCC2)c1 | -7.8 | -5.3 | -2.8 | -20.9 | 8.1 | 20.4
O=C(NNC(=O)C1CCCC1)c1cc([N+](=O)[O-])cc([N+](=O)[O-])c1 | -3.4 | -3.0 | -7.5 | -30.7 | 10.0 | 37.9*
O=C(c1cccs1)N1C(=O)c2cccc3cccc1c23 | -13.3 | -14.5 | -0.3 | -35.9 | -1.1 | 21.4
CC(NC(=S)Nc1ccc(OC(F)F)c(Cl)c1)C(C)(C)C (configuration not stated) | 37.8* | 34.3* | -5.5 | 30.6 | 8.9 | 24.4
O=C(O)Cc1c(-c2ccccc2Cl)c2cc(Br)ccc2[nH]c1=O | 2.8 | -3.0 | -3.1 | -35.5 | -0.3 | 12.6
Cn1c(=O)c(C(=O)Nc2ncccc2O)c(O)c2ccccc21 | 26.8 | 47.8* | -5.0 | 6.5 | 5.9 | 16.9
COc1ccc(CCNC(=O)c2cc(C3CC3)nc3c2cnn3C(C)C)cc1OC | -32.3 | -22.3 | -3.0 | 9.4 | 6.9 | 6.0
COC(=O)c1ccc(Cl)c(NC(=O)CN(c2ccc(OC)cc2)S(=O)(=O)c2ccccc2)c1 | 3.0 | -16.3 | -2.2 | 23.5 | 12.9 | 30.8
COc1ccc(NC(=O)/C(C#N)=C/c2ccc(-c3ccc(Cl)c(C(=O)O)c3)o2)cc1 | . | . | -5.1 | 6.2 | -0.5 | .
CC(C)NC(=O)c1ccc(COc2ccc(C(C)(C)C)cc2)o1 | 39.6 | 65.8* | -12.0 | 16.9 | 20.0 | 4.3
O=C(CCC(=O)c1ccc(F)cc1)Nc1cccc(Br)c1 | 5.5 | 38.1* | -7.4 | 9.5 | 0.7 | -4.0
C#CC1(N2CCCCC2)CCCCC1 | . | . | -2.4 | -30.3 | 0.8 | .
CCN(CC)CC(C)(C)C(=O)/C=C/c1ccc(/C=C/C(=O)C(C)(C)CN(CC)CC)cc1 | . | . | 36.2* | 13.2 | 7.2 | .
Cc1ccc(NS(=O)(=O)c2ccc(NC(=O)c3ccccc3C(=O)O)cc2)c(C)c1 | -4.2 | -6.4 | -5.2 | -23.7 | 3.3 | 17.9

Assay outcomes: PubChem BioAssay, The Scripps Research Institute Molecular Screening Center
